Laboratory results from ChEMBL document CHEMBL2331214, “Structure-Based Design and Synthesis of an HIV-1 Entry Inhibitor Exploiting X-Ray and Thermodynamic Characterization” (ACS Med Chem Lett, 2013).

Key:
[1] = test system: Human immunodeficiency virus 1; assay: Activation of HIV1 isolate YU2 infectivity in CD4 negative dog CF2Th cells expressing CCR5 by luciferase reporter gene assay relative to TS-2-224; assay type: organism-based; details: human immunodeficiency virus 1, cf2th
[2] = Inhibition of HIV1 isolate YU2 gp120 binding to human CD4 expressed in dog CF2Th cells coexpressing CCR5 after 2 to 4 hrs by luciferase reporter gene assay; assay type: cell-based, Human immunodeficiency virus type 1 (isolate YU2)
Method in brief: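 HIV-1 YU2 infection of Cf2Th cells expressing CD4 and CCR5; the IC50 is for inhibition of viral entry.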

[3] = Inhibition of AMLV gp120 binding to human CD4 expressed in canine CF2Th cells coexpressing CCR5 after 2 to 4 hrs by luciferase reporter gene assay; assay type: cell-based, Amphotropic murine leukemia virus
[4] = Binding affinity to HIV1 full length gp120 by isothermal titration calorimetric assay; set-up: species or system Human immunodeficiency virus 1
Method in brief: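 ITC titration of full-length monomeric gp120 with ligand at 25 °C.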

[5] = test system: Human immunodeficiency virus 1; assay: Activation of HIV1 isolate YU2 infectivity in CD4 negative dog CF2Th cells expressing CCR5 by luciferase reporter gene assay relative to NBD556; assay type: organism-based; details: human immunodeficiency virus 1, cf2th
Method in brief: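 HIV-1 YU2 infection of CD4-negative Cf2Th-CCR5 cells; relative activation of viral infectivity is normalized to the reference CD4-mimetic agonist.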

[6] = test system: Human immunodeficiency virus 1; assay: Antiviral activity against 0.01 to 0.1 MOI HIV1 Env-pseudovirus Clade B infected in human TZM-bl cells after 30 mins by luciferase assay; assay type: functional, organism-based; details: Human immunodeficiency virus 1, Clade B, 0.5 h
Method in brief: (§1)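 Neutralization breadth is tested against a panel of 42 diverse Tier 2 clade B and C Env-pseudoviruses. IC50 values are summarized as geometric mean titers for the sensitive strains.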

[7] = test system: Human immunodeficiency virus 1; assay: Antiviral activity against 0.01 to 0.1 MOI HIV1 Env-pseudovirus Clade C infected in human TZM-bl cells after 30 mins by luciferase assay; assay type: functional, organism-based; details: Human immunodeficiency virus 1, Clade C, 0.5 h; method in brief: as §1

SMILES | fold change (FC) [1] | IC50 [2] [µM] | IC50 [3] [µM] | Kd [4] [µM] | fold change (FC) [5] | IC50 [6] [µM] | IC50 [7] [µM]
N=C(N)N[C@H]1Cc2ccccc2[C@@H]1NC(=O)C(=O)Nc1ccc(Cl)c(F)c1.O=CO | 0.1 | 22.9 | > 100 | 0.25 |  |  | 
N=C(N)N[C@@H]1Cc2ccccc2[C@H]1NC(=O)C(=O)Nc1ccc(Cl)c(F)c1.O=CO | 0 | 21.3 | > 100 | 0.3 |  |  | 
N=C(N)NCC[C@@H]1Cc2ccccc2[C@H]1NC(=O)C(=O)Nc1ccc(Cl)c(F)c1.O=CO |  | 68.5 | > 100 | 2 | 0 |  | 
N=C(N)NC[C@@H]1Cc2ccccc2[C@H]1NC(=O)C(=O)Nc1ccc(Cl)c(F)c1.O=CO |  | 37.9 | > 100 | 6.2 | 0.11 |  | 
N=C(N)NCC[C@H]1Cc2ccccc2[C@@H]1NC(=O)C(=O)Nc1ccc(Cl)c(F)c1.O=CO |  | 28.2 | > 100 | 0.34 | 0.17 |  | 
N=C(N)NC[C@H]1Cc2ccccc2[C@@H]1NC(=O)C(=O)Nc1ccc(Cl)c(F)c1.O=CO |  | 2.3 | > 100 | 0.11 | 0 | 1.7 | 14
N=C(N)NCC1Cc2ccccc2C1NC(=O)C(=O)Nc1ccc(Cl)c(F)c1 (racemic) |  | 10.3 |  |  |  |  | 
